# Assay results reported in ChEMBL document CHEMBL2146414, “Lignan derivatives from Krameria lappacea roots inhibit acute inflammation in vivo and pro-inflammatory mediators in vitro” (J Nat Prod, 2011).
# Active and inactive are the calls of the source. The calls are words filed in the database; no cut-off is given here.
# Experiments:
# [1] = Inhibition of NFkappaB activity transfected in HEK293 cells pretreated for 1 hr before 6 hrs of LPS challenge by luciferase reporter gene assay; conditions: Homo sapiens
# Mus musculus [2] = experiment: Antiinflammatory activity in CD1 mouse ear dermatitis model assessed as inhibition of Croton oil-induced ear edema at 0.01 umol administered topically per cm'2 of ear measured after induction of dermatitis relative to untreated control; type: functional
# Outline: (§1)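 Male CD-1 mice (28–32 g), anesthetized with ketamine 145 mg/kg i.p.; right ear (about 1 cm2) given 80 μg croton oil in 15 μL acetone, with test substance co-applied in acetone; left ear left untreated. Controls received irritant only. 6 mm punches taken from both ears; edema = weight difference treated minus untreated; % inhibition vs controls. ID50 by graphic interpolation of log dose–effect curves; ANOVA with Dunnett's test.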
# Mus musculus [3] = experiment: Antiinflammatory activity in CD1 mouse ear dermatitis model assessed as inhibition of Croton oil-induced ear edema at 0.04 umol administered topically per cm'2 of ear measured 6 hrs after induction of dermatitis relative to untreated control; type: functional; outline: as §1
# Mus musculus [4] = experiment: Antiinflammatory activity in CD1 mouse ear dermatitis model assessed as inhibition of Croton oil-induced ear edema administered topically per cm'2 of ear measured after induction of dermatitis relative to untreated control; type: functional
# Mus musculus [5] = experiment: Antiinflammatory activity in CD1 mouse ear dermatitis model assessed as inhibition of Croton oil-induced ear edema at 0.04 umol administered topically per cm'2 of ear measured 12 hrs after induction of dermatitis relative to untreated control; type: functional; outline: as §1
# Mus musculus [6] = experiment: Antiinflammatory effect in CD1 mouse ear dermatitis model assessed as reduction in vascular changes at 0.04 umol administered topically per cm'2 of ear measured after 6 hrs post dermatitis induction relative to control; type: functional, organism-based
# Outline: (§2)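 Male CD-1 mice (28–32 g) anesthetized with ketamine 145 mg/kg ip; right ear (about 1 cm2) given 80 μg croton oil in 15 μL acetone with test substance co-applied in acetone; controls irritant only; left ear untreated. Ears fixed in 10% formalin, paraffin-embedded, 10 μm sections stained hematoxylin-eosin or Giemsa, examined by light microscopy at set times after induction.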
# Mus musculus [7] = experiment: Antiinflammatory activity in CD1 mouse ear dermatitis model assessed as reduction in AUC of Croton oil-induced ear edema response at 0.04 umol administered topically per cm'2 of ear measured 48 hrs after induction of dermatitis relative to untreated control; type: functional
# Outline: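 Croton oil dermatitis on the right ear of anesthetized male CD-1 mice, with compound co-applied topically in acetone. Ear punch weight difference (treated minus untreated ear) measured at several times up to 48 h.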
# Mus musculus [8] = experiment: Antiinflammatory activity in CD1 mouse ear dermatitis model assessed as inhibition of Croton oil-induced ear edema at 0.10 umol administered topically per cm'2 of ear measured after induction of dermatitis relative to untreated control; type: functional; outline: as §1
# Mus musculus [9] = experiment: Antiinflammatory activity in CD1 mouse ear dermatitis model assessed as reduction in AUC of global leukocyte infiltration-based myeloperoxidase activity at 0.04 umol administered topically per cm'2 of ear measured 3 to 48 hrs post dermatitis induction relative to untreated control; type: functional
# Outline: (§3)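 Same croton oil ear model in CD-1 mice. The ear punch is homogenized in 0.1 M acetate pH 4.2 with 0.1% HTAB and centrifuged 15000g for 5 min. Supernatant myeloperoxidase is assayed with 2.83 mM TMB plus 0.7 mM H2O2 for 5 min at 25 °C, stopped with acetic acid, A620, duplicates.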
# Mus musculus [10] = experiment: Antiinflammatory effect in CD1 mouse ear dermatitis model assessed as reduction in cellular changes at 0.04 umol administered topically per cm'2 of ear measured after 6 hrs post dermatitis induction relative to control; type: functional, organism-based; outline: as §2
# Mus musculus [11] = experiment: Antiinflammatory activity in CD1 mouse ear dermatitis model assessed as inhibition of Croton oil-induced ear edema at 0.03 umol administered topically per cm'2 of ear measured after induction of dermatitis relative to untreated control; type: functional; outline: as §1
# Mus musculus [12] = experiment: Antiinflammatory activity in CD1 mouse ear dermatitis model assessed as reduction in leukocyte infiltration-based myeloperoxidase activity at 0.04 umol administered topically per cm'2 of ear measured 3 to 48 hrs post dermatitis induction relative to untreated control; type: functional; outline: as §3
# Mus musculus [13] = experiment: Antiinflammatory activity in CD1 mouse ear dermatitis model assessed as inhibition of Croton oil-induced ear edema at 0.30 umol administered topically per cm'2 of ear measured after induction of dermatitis relative to untreated control; type: functional; outline: as §1
# Mus musculus [14] = experiment: Antiinflammatory effect in CD1 mouse ear dermatitis model assessed as reduction in vascular changes at 0.4 umol administered topically per cm'2 of ear measured after 6 hrs post dermatitis induction relative to control; type: functional, organism-based; outline: as §2
# Mus musculus [15] = experiment: Antiinflammatory activity in CD1 mouse ear dermatitis model assessed as inhibition of Croton oil-induced ear edema at 1 umol administered topically per cm'2 of ear measured after induction of dermatitis relative to untreated control; type: functional; outline: as §1
# Mus musculus [16] = experiment: Antiinflammatory effect in CD1 mouse ear dermatitis model assessed as reduction in cellular changes at 0.4 umol administered topically per cm'2 of ear measured after 6 hrs post dermatitis induction relative to control; type: functional, organism-based; outline: as §2
# Mus musculus [17] = experiment: Antiinflammatory effect in CD1 mouse ear dermatitis model assessed as dermal swelling at 0.4 umol administered topically per cm'2 of ear after 9 hrs of post dermatitis induction relative to control; type: functional, organism-based; outline: as §2
# Mus musculus [18] = experiment: Antiinflammatory effect in CD1 mouse ear dermatitis model assessed as preservance of mast cell degranulation at 0.4 umol administered topically per cm'2 of ear measured after 6 hrs post dermatitis induction relative to control; type: functional, organism-based; outline: as §2
# Mus musculus [19] = experiment: Antiinflammatory effect in CD1 mouse ear dermatitis model assessed as reduction in leukocyte infiltration-based myeloperoxidase at 0.4 umol administered topically per cm'2 of ear measured after 6 hrs post dermatitis induction relative to control; type: functional, organism-based
# Outline: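 CD-1 mice, croton oil 80 μg in acetone on right ear with topical test substance; ear punch (6 mm) homogenized in 0.1 M sodium acetate pH 4.2 with 0.1% HTAB, centrifuged 15000g 5 min; supernatant myeloperoxidase measured with TMB (2.83 mM) and 0.7 mM H2O2, 5 min at 25 °C, stopped with acetic acid, A620; duplicates; units = nM TMB oxidized/min.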
# Mus musculus [20] = experiment: Antiinflammatory activity in CD1 mouse ear dermatitis model assessed as inhibition of Croton oil-induced ear edema at 0.4 umol administered topically per cm'2 of ear measured 48 hrs after induction of dermatitis relative to untreated control
# Mus musculus [21] = experiment: Antiinflammatory effect in CD1 mouse ear dermatitis model assessed as reduction in mast cell degranulation at 0.4 umol administered topically per cm'2 of ear measured after 6 hrs post dermatitis induction relative to control; type: functional, organism-based; outline: as §2
# [22] = tested on: Radical scavenging activity; experiment: Antioxidant activity assessed as DPPH free radical scavenging activity after 30 mins by spectrophotometry; type: functional; conditions: read-out: IC50
compound,measurement,setting,value
C=C1C(=O)O[C@@H]2[C@H]3O[C@]3(C)CC/C=C(\C)CC[C@@H]12,IC50,[1],1.4 µM
C[C@]12CCC(=O)C=C1CC[C@@H]1[C@@H]2[C@@H](O)C[C@@]2(C)[C@H]1CC[C@]2(O)C(=O)CO [HYDROCORTISONE],inhibition (INH),Mus musculus [2],29%
same,inhibition (INH),Mus musculus [3],79%
same,ID50,Mus musculus [4],0.03 umol/cm2
same,inhibition (INH),Mus musculus [5],60%
same,inhibition,Mus musculus [6],Active
same,inhibition (INH),Mus musculus [7],69%
same,inhibition (INH),Mus musculus [8],77%
same,inhibition (INH),Mus musculus [9],51%
same,inhibition,Mus musculus [10],Active
same,inhibition (INH),Mus musculus [11],55%
same,inhibition (INH),Mus musculus [12],35%
COc1ccc2c(c1)c(CC(=O)O)c(C)n2C(=O)c1ccc(Cl)cc1 [INDOMETHACIN],inhibition (INH),Mus musculus [13],51%
same,inhibition,Mus musculus [14],Active
same,ID50,Mus musculus [4],0.29 umol/cm2
same,inhibition (INH),Mus musculus [15],80%
same,inhibition,Mus musculus [16],Active
same,inhibition (INH),Mus musculus [8],25%
same,inhibition,Mus musculus [17],inactive
same,inhibition,Mus musculus [18],Active
same,inhibition,Mus musculus [19],Active
same,inhibition,Mus musculus [20],inactive
same,inhibition,Mus musculus [21],Active
O=C1O[C@H]([C@@H](O)CO)C(O)=C1O [ASCORBIC ACID],IC50,[22],24.2 µM
